What was measured:
[1] = folding enthalpy; higher = less favourable; fluorescence melt of hairpins on a sequencing array, two-state fit; conditions: sodium 0.088 M
Outline: (§1)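 With Cy3 and quencher oligos annealed, library hairpins on a sequenced MiSeq flow cell were imaged for Cy3 fluorescence in 50 mM Na-HEPES pH 8.0, 25 mM NaCl, in 2.5 °C steps up to 60 °C. Melting temperature and folding enthalpy were derived from bootstrapped two-state fits of signals normalised to pre-quench Cy3 and to control constructs. Four replicates were combined by inverse variance, with fitted temperatures raised by 9.35 °C to match UV melts.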

[2] = melting temperature; fluorescence melt of hairpins on a sequencing array, two-state fit, raised by 9.35 °C to match UV melts; conditions: sodium 0.088 M
Outline: as §1

Sequence | folding enthalpy [1] [kcal/mol] | Tm [2] [°C]
GGTTAGCGAAAGCTACC (((.(((....)))))) | -17.2 | 53.3
GCAGAGCGAAAGCCCTGC ((((.((....)).)))) | -29.1 | 63.2
GTCCTTGAAAAAGGAC ((((((....)))))) | -33.2 | 56
GACCGCCGAAAGGCCGTC (((.(((....))).))) | -18.8 | 50.7
GGTCATCGAAAGATTACC (((.(((....))).))) | -34.3 | 42.6
GTTTACACGAAAGTGAAC (((..(((....)))))) | -11.9 | 25.7
GTCCTGAAAAGGAC (((((....))))) | -31 | 55.9
GGTACTGGAAACAGCACC (((.(((....))).))) | -29.3 | 43.9
GGAGAGGCGAAAGCCTCC (((..(((....)))))) | -7.4 | 49.5
GATCTGCGGACAGATC ((((((....)))))) | -28.2 | 50.4
GGTCGACCGAAAGGTACC (((..(((....)))))) | -14 | 31.8
GCGCCAGGAAACTGACGC (((.(((....))).))) | -43.1 | 56
GCTGAAGGAAACCTCAGC (((((.(....).))))) | -37.2 | 47
GATCCCGAAAGGGGATC ((((((....))).))) | -31.4 | 57.8
GGTGGCGGAAACGCCATC (.(((((....))))).) | -16.4 | 59.9
CGACTGAAAAGTCG (((((....))))) | -26.5 | 58.5
GATGTGGGAAACTGCATC ((((..(....)..)))) | -27.1 | 36.1
GATTGAGGAAACTCAACC (.(((((....))))).) | -17.1 | 31.3
GAGGCCGGAAACAGCCCC (.(((.(....).))).) | -10.6 | 27.2
GTAATTCGAAAGAACTAC (((.(((....))).))) | -14.6 | 30
GGGTTCGAAAGAAATCCC ((((((....)))..))) | -21.3 | 33.6
GTGGACCGAAAGGTGCAC (((.(((....))).))) | -24.7 | 67.3
GCGATGCGAAAGCAAAGC ((..(((....)))..)) | -32.9 | 61

Sequence | folding enthalpy [1] [kcal/mol] | Tm [2] [°C]
CGCTTCCGGAAACGGGCG (((..(((....)))))) | -23.4 | 40
GCATCGCGAAAGCGCAGC ((..(((....)))..)) | -12.6 | 39.9
GTCAGCCGAAAGGCGAC (((.(((....)))))) | -15 | 61.5
GCCACAGGAAACTGTGAC (.(((((....))))).) | -15.9 | 46
CGAGTACGGAAACGTTCG (((..(((....)))))) | -20.4 | 36.6
GATCCCCCGGGGGATC ((((((....)))))) | -41.4 | 66
GTATTCGAAAGAACTAC ((((((....))).))) | -9.16 | 22.4
GCTCAGCGAAAGCTACGC ((..(((....)))..)) | -11.4 | 35
GCTCACGGAAACGCGAGC ((((.((....)).)))) | -51.9 | 53.4
GATCACGAGAGTGATC ((((((....)))))) | -28.4 | 67.8
CACCAGAAATGGTG (((((....))))) | -23.4 | 50
GTCTGCGAAAGCAAGAC ((((((....))).))) | -26.3 | 60.5
GTACGCGAAAGCGGGTAC ((((((....)))..))) | -10.6 | 38.7
GAACACCGAAAGGTTTTC (((.(((....))).))) | -25.1 | 38
GTATACGGAAACGTGTAC (((.(((....))).))) | -35.3 | 46.3
GATCCGCCCGCGGATC ((((((....)))))) | -38.3 | 68.7
GTTTGAGGAAACTTAAAC ((((.((....)).)))) | -18.4 | 36.9
ATACGGAAACGTAT (((((....))))) | -21.8 | 43.5
GATCCCTGTAGGGATC ((((((....)))))) | -41.1 | 65.8
GCTTATGGAAACGTAAGC (((((.(....).))))) | -44 | 45.1
GAGGCTGGAAACGGCCTC (((((.(....).))))) | -46.4 | 59.6
GAACGCGAAAGCGCCTTC ((((((....)))..))) | -11.1 | 35.8
GCGAATAGTCGC ((((....)))) | -17.4 | 44.7

Sequence | folding enthalpy [1] [kcal/mol] | Tm [2] [°C]
GTGGGTCGAAAGACTCAC (((.(((....))).))) | -40.4 | 59
GTTGGGCGAAAGCCAAC (((.(((....)))))) | -17.5 | 53
GATCATAGTATGATC ((((((...)))))) | -35.6 | 47.2
GCCTCCGAAAGGATTGGC ((((((....)))..))) | -19.7 | 47.4
GTGGTCGAAAGACTCAC ((((((....))).))) | -19.6 | 46.2
GTCCCCGAAAGGGCAGAC ((((((....)))..))) | -13 | 36.7
GATCTTACGAAAGATC ((((((....)))))) | -26.4 | 39.4
GGTGCAACGAAAGTTACC (((..(((....)))))) | -13.1 | 27.7
GATCCTACCAAGGATC ((((((....)))))) | -38.1 | 53.2
GTGGTGGGAAACCACTAC ((.((((....)))).)) | -22.5 | 56.1
GATCGGAACCCCGATC ((((((....)))))) | -40 | 54.1
GATCCTGTAAGGATC ((((((...)))))) | -37 | 62
GGTAAATCGAAAGATACC (((..(((....)))))) | -15.1 | 30.4
GAGGGCGAAAGCCTGCTC ((((((....)))..))) | -12.4 | 42.5
GTATGCGAAAGCAGTAC ((((((....))).))) | -17.7 | 39.5
GGCTGCCCGAAAGGGGCC (((..(((....)))))) | -13.7 | 47.6
GATCTGGGTGCAGATC ((((((....)))))) | -47.2 | 52.5
GCCGACGAAAGTCACGGC ((((((....)))..))) | -26.8 | 53.1
GGCGCACGAAAGTGGCC (((.(((....)))))) | -18.3 | 59.9
GCAAGTGGAAACGTTTGC ((((..(....)..)))) | -20.4 | 34.4
GGTATCGAAAGATTACC ((((((....))).))) | -24.9 | 37.7
GCGCTGCGAAAGCCTCGC (((..((....))..))) | -22 | 47.6
GAAATACGAAAGTAGTTC (((.(((....))).))) | -26.7 | 42.1

Sequence | folding enthalpy [1] [kcal/mol] | Tm [2] [°C]
GTGCTCCGAAAGGACCAC (((.(((....))).))) | -27.5 | 45
GATCTTTTCGAAGATC ((((((....)))))) | -33.5 | 46.4
GACCACCCGAAAGGGGTC (((..(((....)))))) | -13.1 | 46.5
GATCAGGTGACTGATC ((((((....)))))) | -46.4 | 54.9
GCCATGCGAAAGCCTTGC ((.(.((....)).).)) | -10 | 26.6
GGTGTGGGAAACCATACC (((.(((....))).))) | -33.5 | 50.8
GGTAACGAAAGTTTACC ((((((....))).))) | -22.4 | 43.3
GATCATCCCTATGATC ((((((....)))))) | -37.4 | 47.5
GTAGTGTCGAAAGACTAC (((..(((....)))))) | -15.1 | 33.3
GAGATAGCGAAAGCTCTC (((..(((....)))))) | -15.9 | 40
GTGATTCGAAAGAAACAC (((.(((....))).))) | -30 | 46.5
GTTATTGCGAAAGCAAAC (((..(((....)))))) | -10.3 | 29.1
GGACACGAAAGTGATCC ((((((....))).))) | -21.7 | 48.5
GTACAACGAAAGTTTTAC (((.(((....))).))) | -18.6 | 36.7
GAAGACGAAAGTCTTTC ((((((....))).))) | -13.1 | 48.1
GATGAAGGAAACTTCACC (.(((((....))))).) | -13.2 | 32.2
GAGCGCCGAAAGGCACTC (((.(((....))).))) | -20.2 | 56.4
GATCGTGCCACGATC ((((((...)))))) | -35.8 | 57.8
GTTTAACGAAAGTTCAAC (((.(((....))).))) | -20.9 | 36
GGGCCAGGAAACCGACCC (((.(.(....).).))) | -20.9 | 34.6
GATGACGAAAGTCTAATC ((((((....)))..))) | -12 | 29.9
GAGCGGCGAAAGCCTCTC (((.(((....))).))) | -20.5 | 51.7
GCTCTAGGAAACCAGAGC (((((.(....).))))) | -31.4 | 44
